Legend:
[1] = target: T1, Cytochrome P450 3A5 (Homo sapiens, UniProt P20815); experiment: Binding affinity to His-tagged CYP3A5 (unknown origin) expressed in Escherichia coli DH5alpha assessed as five-coordinate HS ferric heme iron state formation with displacement of distal water ligand by EPR spectroscopy
Procedure, shortened: (§1)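 Continuous-wave X-band EPR of purified recombinant enzyme, alone and in complex with ligand. Spectra were compared against the ligand-free form.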

[2] = target: T1, Cytochrome P450 3A5; experiment: Binding affinity to heme in His-tagged CYP3A5 (unknown origin) expressed in Escherichia coli DH5alpha assessed as formation of five-coordinate ferric heme iron by measuring type 1 Soret shift from 417 nm (low spin) to 395 nm (high spin) by UV-vis spectrophotometric titration analysis
Procedure, shortened: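 Purified recombinant His-tagged CYP3A5 titrated with successive ligand additions until heme absorbance stopped changing. The ligand-free spectrum was subtracted to give difference spectra. Peak-minus-trough values were plotted against ligand concentration and fitted to a binding equation for Kd. Wavelength pairs: ΔA 386–418 nm for the type I shift; ΔA 432–410 nm for the type II shift.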

[3] = target: Cytochrome P450 3A4 (Homo sapiens, UniProt P08684); experiment: Binding affinity to His-tagged CYP3A4 (unknown origin) expressed in Escherichia coli DH5alpha assessed as induction of HS formation by EPR spectroscopy; format: ADME; procedure, shortened: as §1
Chain of Cytochrome P450 3A4 (P08684 whole entry): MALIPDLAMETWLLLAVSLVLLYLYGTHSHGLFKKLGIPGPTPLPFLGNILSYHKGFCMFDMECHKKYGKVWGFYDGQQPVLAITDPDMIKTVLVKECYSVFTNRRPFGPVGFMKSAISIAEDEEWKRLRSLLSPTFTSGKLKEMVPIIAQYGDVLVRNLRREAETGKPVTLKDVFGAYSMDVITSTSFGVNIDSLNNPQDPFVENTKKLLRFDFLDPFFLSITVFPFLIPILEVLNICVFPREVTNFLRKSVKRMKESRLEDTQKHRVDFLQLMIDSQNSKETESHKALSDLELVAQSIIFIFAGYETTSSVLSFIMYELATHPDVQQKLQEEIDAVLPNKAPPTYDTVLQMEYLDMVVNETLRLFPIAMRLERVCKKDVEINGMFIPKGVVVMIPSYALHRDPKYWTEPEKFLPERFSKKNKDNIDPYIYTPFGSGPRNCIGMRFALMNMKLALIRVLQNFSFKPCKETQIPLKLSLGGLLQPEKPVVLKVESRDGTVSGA

Measured: Activity

T1 sequence (P20815 whole entry): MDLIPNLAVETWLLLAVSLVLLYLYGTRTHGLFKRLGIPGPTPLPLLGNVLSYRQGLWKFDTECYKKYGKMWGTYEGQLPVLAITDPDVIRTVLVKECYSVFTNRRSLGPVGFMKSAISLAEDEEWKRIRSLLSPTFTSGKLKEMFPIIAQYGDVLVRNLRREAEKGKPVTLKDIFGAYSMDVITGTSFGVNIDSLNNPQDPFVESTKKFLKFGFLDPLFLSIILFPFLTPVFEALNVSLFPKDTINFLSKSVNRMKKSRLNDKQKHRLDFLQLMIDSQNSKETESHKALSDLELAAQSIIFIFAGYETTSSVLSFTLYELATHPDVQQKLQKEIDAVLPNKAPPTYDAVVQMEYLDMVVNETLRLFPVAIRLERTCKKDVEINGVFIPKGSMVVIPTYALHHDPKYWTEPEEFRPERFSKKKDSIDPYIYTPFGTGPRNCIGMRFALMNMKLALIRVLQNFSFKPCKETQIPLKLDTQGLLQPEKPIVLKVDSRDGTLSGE

Cc1ncc2n1-c1ccc(Cl)cc1C(c1ccccc1F)=NC2 [MIDAZOLAM]
Active: all assays above

— ChEMBL document CHEMBL4321880 (J Med Chem, 2020)
